Measured values as given in ChEMBL document CHEMBL4049414, “Can We Make Small Molecules Lean? Optimization of a Highly Lipophilic TarO Inhibitor” (J Med Chem, 2017).
Converted amounts (≈) assume the structure as drawn. The source made the active and inactive calls. The rule behind the calls is not given here.

Experiments:
Staphylococcus aureus [1] = assay: Growth inhibition of methicillin-resistant Staphylococcus aureus COL after 20 hrs
Summary of the method: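 MRSA COL grown with compound alone, with no antibiotic added. Growth read by OD600. The value is the minimum concentration that inhibits 95% of growth (iMITC95).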

[2] = Inhibition of TarO in methicillin-resistant Staphylococcus aureus membranes assessed as reduction in C55-P-P-GlcNAc production using C55-P as substrate in presence of UDP-GlcNAc by LC-MS analysis
[3] = tested on: Staphylococcus aureus subsp. aureus COL; assay: Inhibition of methicillin-resistant Staphylococcus aureus COL TarO assessed as compound concentration required for potentiation of imipenem-mediated bacterial growth inhibition by 95% after 20 hrs
Summary of the method: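 MRSA COL grown with compound in the presence of imipenem at 4 μg/mL. Growth read by OD600. The value is the minimum concentration that inhibits 95% of growth (sMITC95).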

[4] = Solubility of the compound in PBS buffer; assay type: physicochemical
Staphylococcus aureus [5] = assay: Potentiation of imipenem-induced antibacterial activity against methicillin-resistant Staphylococcus aureus COL MB 5393 infected in neutropenic balb/c mouse assessed as reduction in bacterial burden in kidney at 10 mg/kg, sc administered three times per day at 2, 5 and 8 hrs post challenge cotreated with imipenem measured 24 hrs post challenge; assay type: functional, organism-based
Staphylococcus aureus [6] = assay: Antibacterial activity against methicillin-resistant Staphylococcus aureus COL MB 5393 infected in balb/c mouse assessed as reduction in bacterial burden in kidney at 5 mg/kg, sc administered 2 to 8 hrs post challenge measured 24 hrs post challenge; assay type: functional, organism-based
[7] = Inhibition of methicillin-resistant Staphylococcus aureus COL TarO assessed as suppression of bacteriophage K-mediated cell lysis; set-up: species or system Staphylococcus aureus subsp. aureus COL
[8] = Inhibition of methicillin-resistant Staphylococcus aureus COL TarO assessed as late stage targocil suppression after 20 hrs; set-up: species or system Staphylococcus aureus subsp. aureus COL

Row | SMILES | MITC95 (Staphylococcus aureus [1]) [µM] | IC50 [2] [nM] | MITC95 [3] [nM] | further results
1 | C[C@H]1[C@@H](c2cc(C(F)(F)F)cc(C(F)(F)F)c2)OC(=O)N1C(=O)Cc1cncc2ccccc12 | > 200 | 2500 | – | –
2 | C[C@H]1[C@@H](c2cc(C(F)(F)F)cc(C(F)(F)F)c2)OC(=O)N1CCC(=O)N1CCOc2ccccc21 | – | > 200000 | > 200000 | –
3 | O=C(O)C[C@H]1[C@@H](c2cc(F)cc(C(F)(F)F)c2)OC(=O)N1C(=O)NCc1cncc2ccccc12 | > 200 | > 200000 | > 200000 | –
4 | C[C@H]1[C@@H](c2cc(F)cc(C(F)(F)F)c2)OC(=O)N1C(=O)NCc1cncc2ccccc12 | > 200 | 25 | 125 | –
5 | C[C@H]1[C@@H](c2cc(C(F)(F)F)cc(C(F)(F)F)c2)OC(=O)N1CC(=O)Nc1cncc2ccccc12 | – | > 200000 | > 200000 | –
6 | C[C@H]1[C@@H](c2cc(C(F)(F)F)ccn2)OC(=O)N1C(=O)NCc1cncc2ccccc12 | > 200 | 5300 | 6250 | –
7 | C[C@H]1[C@@H](c2cc(C(F)(F)F)cc(C(F)(F)F)c2)OC(=O)N1CCCc1cccc2ccccc12 | – | 38 | – | –
8 | C[C@H]1[C@@H](c2cc(C(F)(F)F)cc(C(F)(F)F)c2)OC(=O)N1C(=O)Cc1cccc2ccccc12 | > 200 | 125 to 171 | 900 | solubility [4]: < 1 µM
9 | CC(=O)NC[C@H]1CN(c2ccc(N3CCOCC3)c(F)c2)C(=O)O1 | – | – | – | Activity (Staphylococcus aureus [5]): Active
10 | C[C@@H](O)[C@H]1C(=O)N2C(C(=O)O)=C(SCCNC=N)C[C@H]12 | – | – | – | Activity (Staphylococcus aureus [6]): inactive
11 | COc1cc(C(F)(F)F)cc([C@H]2OC(=O)N(C(=O)NCc3cncc4ccccc34)[C@H]2CO)n1 | > 200 | 80 | 360 | –
12 | O=C(NCc1cncc2cccnc12)N1C(=O)O[C@H](c2cc(C(F)(F)F)cc(C(F)(F)F)c2)[C@@H]1CO | > 200 | 142 | 390 | –
13 | COc1cc(C(F)(F)F)cc([C@H]2OC(=O)N(C(=O)NCc3cncc4cccnc34)[C@H]2C)n1 | > 200 | 260 | 375 | IC50 [7]: 600 nM; solubility [4]: 32 µM (≈ 14.8 µg/mL); IC50 [8]: 200 nM
14 | O=C(NCc1cncc2ccccc12)N1C(=O)O[C@H](c2cc(F)cc(C(F)(F)F)c2)[C@@H]1CCO | > 200 | 4700 | 18000 | –
